Assay [1] can be described thus: In vitro inhibition of bone resorption by isolated Human osteoclastoma cells by the number of excavations (pits/bone slice). The format is functional. The gist of the method:
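Human giant-cell-tumour osteoclasts were HLA-I bead-depleted and seeded on bone slices (4000 cells/well), 8 slices per concentration, then cultured 48 h in D-MEM. Slices were glutaraldehyde-fixed and TRAP-stained, and cells were bleached off. Slices were gold-coated and resorption pits counted by light microscopy, expressed as pits/bone slice.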

The target in assay [2] is T1, V-type proton ATPase 116 kDa subunit a 1 (Gallus gallus, UniProt Q9I8D0). Nature of the assay: Compound was tested for inhibition of V-ATPase from Chicken adrenal glands(cAG). The format is tissue-based, Adrenal gland. The gist of the method: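 Bafilomycin-sensitive ATPase in purified microsomal membranes from whole chicken adrenal glands (two-step 35%/50% sucrose gradient), 20–40 μg protein/mL. Medium: 0.2 M sucrose, 50 mM KCl, 10 mM Hepes-Tris pH 7.4, 1 mM CDTA, 1 mM ATP, 0.1 mM molybdate, 5 μM valinomycin, 5 μM nigericin. Started with 5 mM MgSO4, 30 min at 37 °C, phosphate read by malachite green.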
T1 sequence (Q9I8D0 whole entry): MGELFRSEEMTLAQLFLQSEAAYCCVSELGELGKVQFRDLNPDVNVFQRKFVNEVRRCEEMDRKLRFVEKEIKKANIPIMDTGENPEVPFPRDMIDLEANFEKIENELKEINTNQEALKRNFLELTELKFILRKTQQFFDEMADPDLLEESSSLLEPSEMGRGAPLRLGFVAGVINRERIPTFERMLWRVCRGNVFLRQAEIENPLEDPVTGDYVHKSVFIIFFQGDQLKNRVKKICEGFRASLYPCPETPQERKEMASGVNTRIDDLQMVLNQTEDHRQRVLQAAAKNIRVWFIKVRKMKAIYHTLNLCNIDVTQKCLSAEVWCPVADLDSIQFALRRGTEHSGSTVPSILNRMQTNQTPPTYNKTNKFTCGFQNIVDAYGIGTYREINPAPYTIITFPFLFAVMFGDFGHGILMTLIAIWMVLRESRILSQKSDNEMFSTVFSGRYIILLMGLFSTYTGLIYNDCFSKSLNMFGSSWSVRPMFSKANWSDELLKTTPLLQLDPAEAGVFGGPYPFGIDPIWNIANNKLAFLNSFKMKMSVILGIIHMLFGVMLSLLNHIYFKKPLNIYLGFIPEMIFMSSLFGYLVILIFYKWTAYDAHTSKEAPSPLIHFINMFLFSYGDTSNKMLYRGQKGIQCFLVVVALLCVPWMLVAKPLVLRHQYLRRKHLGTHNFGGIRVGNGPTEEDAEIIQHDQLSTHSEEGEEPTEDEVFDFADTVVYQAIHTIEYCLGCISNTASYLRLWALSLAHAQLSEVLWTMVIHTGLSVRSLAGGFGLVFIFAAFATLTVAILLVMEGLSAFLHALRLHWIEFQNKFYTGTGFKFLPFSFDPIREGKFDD

Assay [3] deals with V-type proton ATPase subunit B, kidney isoform (Homo sapiens, UniProt P15313). Put plainly: Compound was tested for inhibition of V-ATPase from human kidney cortex(hK). The gist of the method:
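Brush border membranes from frozen human kidney cortex, about 70 μg protein/mL. Bafilomycin-sensitive ATPase in 0.2 M sucrose, 50 mM KCl, 10 mM Hepes-Tris pH 7.4, 1 mM CDTA, 1 mM ATP, 0.1 mM molybdate, 5 μM valinomycin, 5 μM nigericin. Started with 5 mM MgSO4, 30 min at 37 °C, Pi measured colorimetrically (malachite green).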

Assay [4] deals with T1, V-type proton ATPase 116 kDa subunit a 1. Nature of the assay: (§1) Compound was tested for inhibition of V-ATPase from Chicken osteoclasts (cOc). The gist of the method:
(§2)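 Bafilomycin-sensitive ATPase activity in sucrose-gradient-purified membrane vesicles from medullary bone of calcium-starved egg-laying hens, 20–40 μg protein/mL. Medium: 0.2 M sucrose, 50 mM KCl, 10 mM Hepes-Tris pH 8, 1 mM CDTA, 1 mM ATP, 0.1 mM molybdate, 5 μM valinomycin, 5 μM nigericin. Started with 5 mM MgSO4; 30 min, 37 °C; phosphate release by malachite green.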

Assay [5] can be described thus: In vitro inhibition of bone resorption by isolated Human osteoclastoma cells (ELISA). The format is functional. In outline:
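Collagenase-dispersed osteoclastoma cells, negatively selected with HLA-I Dynabeads, were settled on bone slices at 4000 cells/well. Compound was added at several concentrations, with 8 slices per concentration. After 48 h in D-MEM, type I collagen fragments released into the supernatant were quantified by ELISA.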
For orientation: In an ELISA, binding on a coated surface is turned into a signal by an enzyme label.

The target in assay [6] is T1, V-type proton ATPase 116 kDa subunit a 1. Described as §1. The format is functional. In outline:
as §2

A word on the IC50: it is the point on the concentration scale where inhibition reaches its midpoint. Low values mean greater potency, high ones weaker potency.

Chain of V-type proton ATPase subunit B, kidney isoform (P15313 whole entry, canonical isoform): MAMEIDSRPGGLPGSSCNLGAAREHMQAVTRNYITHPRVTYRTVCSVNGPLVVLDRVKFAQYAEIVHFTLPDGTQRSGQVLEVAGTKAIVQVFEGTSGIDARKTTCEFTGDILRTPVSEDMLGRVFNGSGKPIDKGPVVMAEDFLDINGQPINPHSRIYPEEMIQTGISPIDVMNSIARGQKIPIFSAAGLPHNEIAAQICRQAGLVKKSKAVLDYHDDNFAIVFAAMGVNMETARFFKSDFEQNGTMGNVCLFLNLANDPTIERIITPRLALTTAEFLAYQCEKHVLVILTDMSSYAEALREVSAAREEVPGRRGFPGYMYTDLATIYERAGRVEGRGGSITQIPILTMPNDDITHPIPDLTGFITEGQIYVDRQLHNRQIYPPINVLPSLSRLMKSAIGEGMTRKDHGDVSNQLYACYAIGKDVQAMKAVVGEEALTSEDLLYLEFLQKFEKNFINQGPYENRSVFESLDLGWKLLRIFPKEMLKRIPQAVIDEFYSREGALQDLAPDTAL

On to `CO/C(=C\C=C\c1cc2cc(Cl)c(Cl)cc2[nH]1)C(=O)NC1C[C@H]2CC[C@@H](C1)N2C` (some centres not stated), for which the IC50 was 0.03 µM in assay [1]; 2.5 µM in assay [2]; 1.32 µM in assay [3]; 0.1 µM in assay [4]; 0.03 µM in assay [5].
As to `COC(=O)/C(=C\C=C\c1cc2ccccc2[nH]1)OC`, the IC50 in assay [4] and in assay [6] was 30 µM in each case.
`CCN(CC)CCCNC(=O)/C(=C/C=C/c1cc2cc(Cl)c(Cl)cc2[nH]1)OC`: the IC50 in assay [1] was 0.18 µM; in assay [2], 2.8 µM; in assay [3], 3 µM; in assay [4] it was 0.18 µM; in assay [5], 0.14 µM.
Regarding `CO/C(=C\C=C\c1cc2cc(Cl)c(Cl)cc2[nH]1)C(=O)NCCCN1CCN(c2ncccn2)CC1`, the IC50 in assay [1] was 0.03 µM; in assay [2], 0.93 µM; in assay [3], 0.37 µM; in assay [4] it was 0.06 µM; in assay [5], 0.01 µM.
For `CO/C(=C\C=C\c1cc2cc(Cl)c(Cl)cc2[nH]1)C(=O)NC1CC(C)(C)NC(C)(C)C1`, the 50% inhibitory concentration (IC50) stood at 0.04 µM in assay [1]; 0.82 µM in assay [2]; 0.44 µM in assay [3]; 0.08 µM in assay [4]; 0.03 µM in assay [5].

For the origin of these results see ChEMBL document CHEMBL1131210, “5-(5,6-Dichloro-2-indolyl)-2-methoxy-2,4-pentadienamides: novel and selective inhibitors of the vacuolar H+-ATPase of osteoclasts with bone antiresorptive activity” (J Med Chem, 1998).
